Assay results of several laboratories.
Target: Rho-associated protein kinase 2 (ROCK2, Homo sapiens, UniProt O75116)

COc1cnc(Nc2cccc(S(N)(=O)=O)c2)nc1N1CCN(c2ccccc2)C(=O)C1  remaining binding (binding, competition with immobilised ligand; 1 µM): 78%
CN(CCCC(F)(F)F)c1nccc(-c2cnn3ncccc23)n1  remaining binding (binding; 1 µM): 100%
CN(C)C(=O)Cn1cc(-c2nc(C3(c4ccc(-c5cnc(N)nc5)cc4)CC3)no2)cn1  remaining binding (cell-free assay, competition with immobilised ligand; 1 µM): 89%
c1cnn2ncc(-c3ccnc(N4CCC45COC5)n3)c2c1  remaining binding (binding; 1 µM): 70%
O=C(NCCCN1CCOCC1)c1ccc(Nc2ncc(Cl)c(-c3ccc(Cl)s3)n2)cc1  remaining binding (binding, competition with immobilised ligand; 1 µM): 61%
N[C@H]1CCN(c2nccc(-c3cnn4ncccc34)n2)C1  remaining binding (binding; 1 µM): 100%
CN1CCN(c2cnc3c(C4CCN(C(=O)c5ccc(OC(F)(F)F)cc5N)CC4)ncnc3c2)CC1  remaining binding (cell-free assay, competition with immobilised ligand; 1 µM): 100%
O=C(c1ccc(Nc2ncc(Cl)c(-c3cc4ccccc4s3)n2)cc1)N1CCC(N2CCCC2)CC1  remaining binding (binding, competition with immobilised ligand; 1 µM): 7.2%
C[C@@H]1CN(c2ccc3ncc(-c4ccc5[nH]nc(C6CC6)c5c4)n3n2)C[C@H](C)O1  remaining binding (binding, competition with immobilised ligand; 0.5 µM): 21%
CCN1CCN(Cc2ccc(C(=O)Nc3ccc(C)c(Oc4ccc5c(c4)CC(=O)N5)c3)cc2C(F)(F)F)CC1  remaining binding (binding, competition with immobilised ligand; 1 µM): 74%
Cc1nc(N2CC[C@@H](O)C2)ncc1-c1cc(C(F)(F)F)cc2[nH]ncc12  remaining binding (binding, competition with immobilised ligand; 1 µM): 77%
CC(C)(C)c1ccc(-c2nc(CBr)nn2-c2cccc(O)c2)cc1  remaining binding (cell-free assay, competition with immobilised ligand; 10 µM): 58%
CC(=O)N1CCC(c2ccc(C(=O)NC(=N)N)cc2C(F)(F)F)CC1  remaining binding (cell-free assay, competition with immobilised ligand; 1 µM): 100%
CN(C)c1nccc(-c2cnn3ncccc23)n1  remaining binding (binding; 1 µM): 84%
C[C@H](c1cccc(C#N)c1)n1cc(Cl)cc(C(N)=O)c1=N  remaining binding (cell-free assay, competition with immobilised ligand; 1 µM): 94%
O=C(NCC1CCOCC1)c1n[nH]cc1NC(=O)c1c(F)cccc1F  remaining binding (binding, competition with immobilised ligand; 1 µM): 64%
